# Activity calls are given as the source filed them. The calls are words filed in the database; no cut-off is given here.
# What was measured:
# MOLM-13 [1] = assay: Induction of apoptosis in human MOLM13 cells assessed as viable cells at 10 uM measured after 24 hrs by Annexin V-FITC/PI staining based flow cytometry relative to control; format: functional; conditions: MOLM-13, 24 h, read-out: Activity
# [2] = biological target: Cyclin-dependent kinase 5 (Homo sapiens) (UniProt Q00535); assay: Inhibition of CDK5 in human MOLM13 cells assessed as decrease in phosphorylated RB protein level at 5 to 10 uM measured after 24 hrs incubation by Western blot analysis; format: cell-based
# Chain of Cyclin-dependent kinase 5 (Homo sapiens) (Q00535 whole entry, looked up): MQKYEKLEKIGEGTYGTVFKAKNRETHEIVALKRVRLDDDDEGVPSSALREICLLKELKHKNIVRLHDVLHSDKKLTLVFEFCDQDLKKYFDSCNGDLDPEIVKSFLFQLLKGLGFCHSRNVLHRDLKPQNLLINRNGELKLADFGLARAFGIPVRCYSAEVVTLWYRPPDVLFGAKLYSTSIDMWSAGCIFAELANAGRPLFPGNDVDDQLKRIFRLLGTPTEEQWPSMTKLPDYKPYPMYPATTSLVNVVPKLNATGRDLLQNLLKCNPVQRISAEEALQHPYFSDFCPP
# Summary of the method: (§1)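 Cells treated for 24 h; lysates immunoblotted for pAkt (S473), pRB (S780), cyclin D1, p27KIP1, and cleaved caspase 3 and 7 (MOLM-13); at least two independent repeats.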
# MV4-11 [3] = assay: Cell cycle arrest in human MV4-11 cells assessed as accumulation at G1 phase at 2.5 to 10 uM measured after 24 hrs by propidium iodide staining based flow cytometry analysis; format: functional
# Summary of the method: (§2)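 MV4-11 cells treated 24 h at 2.5 and 10 μM; cell-cycle phase distribution (sub-G1, G1, S, G2/M) by flow cytometry; at least two independent experiments, numerical data as mean value.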
# [4] = biological target: Cyclin-dependent kinase 5 (Homo sapiens) (UniProt Q00535); assay: Inhibition of CDK5 in human MOLM13 cells assessed as decrease in phosphorylated Akt protein level at 5 to 10 uM measured after 24 hrs incubation by Western blot analysis; format: cell-based; summary of the method: as §1
# [5] = biological target: Cyclin-dependent kinase 5 (Homo sapiens) (UniProt Q00535); assay: Inhibition of CDK5 in human MV4-11 cells assessed as FAK phosphorylation at S732 at 5 to 10 uM measured after 24 hrs by Western blot analysis
# Homo sapiens = species on record: Homo sapiens; assay: Selectivity ratio of Ki for recombinant full length N-terminal GST tagged human CDK2/CyclinA expressed in baculovirus infected sf9 cells using histone H1 as substrate to recombinant full length N-terminal GST tagged human CDK5/p25 expressed in baculovirus infected sf9 cells using histone H1 as substrate by ADP-Glo kinase assay
# [6] = biological target: Cyclin-dependent kinase 5/CDK5 activator 1 (Homo sapiens, UniProt Q00535+Q15078); assay: Inhibition of recombinant full length N-terminal GST tagged human CDK5/p25 expressed in baculovirus infected sf9 cells using histone H1 as substrate at 10 uM measured after 60 mins in presence of ATP by ADP-Glo kinase assay relative to control
# Chain of Cyclin-dependent kinase 5/CDK5 activator 1 (Q00535 whole entry): as the sequence (Q00535 whole entry, looked up) above
# Chain of Cyclin-dependent kinase 5/CDK5 activator 1 (Q15078 99-307 partner limits assumed): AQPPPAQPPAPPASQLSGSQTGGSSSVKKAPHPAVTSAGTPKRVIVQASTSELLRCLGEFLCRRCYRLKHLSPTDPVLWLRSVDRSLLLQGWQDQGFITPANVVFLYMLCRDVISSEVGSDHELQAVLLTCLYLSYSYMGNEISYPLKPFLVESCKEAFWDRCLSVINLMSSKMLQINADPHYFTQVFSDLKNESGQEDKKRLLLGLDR
# [7] = biological target: Cyclin-dependent kinase 2/cyclin E1 (Homo sapiens, UniProt P24941); assay: Inhibition of CDK2/Cyclin E (unknown origin) incubated for 30 to 120 mins in presence of ATP by ADP-Glo kinase assay; format: protein-complex assay
# MOLM-13 [8] = assay: Induction of apoptosis in human MOLM13 cells assessed as late apoptotic cells at 10 uM measured after 24 hrs by Annexin V-FITC/PI staining based flow cytometry (reference value: 1.94%); format: functional
# MOLM-13 [9] = assay: Induction of apoptosis in human MOLM13 cells assessed as necrotic cells at 10 uM measured after 24 hrs by Annexin V-FITC/PI staining based flow cytometry relative to control; format: functional
# MV4-11 [10] = assay: Cell cycle arrest in human MV4-11 cells assessed as accumulation at S phase at 10 uM measured after 24 hrs by propidium iodide staining based flow cytometry relative to control; format: functional; summary of the method: as §2
# MV4-11 [11] = assay: Cell cycle arrest in human MV4-11 cells assessed as accumulation at G1 phase at 10 uM measured after 24 hrs by propidium iodide staining based flow cytometry relative to control; format: functional; summary of the method: as §2
# MV4-11 [12] = assay: Cell cycle arrest in human MV4-11 cells assessed as accumulation at sub G1 phase at 10 uM measured after 24 hrs by propidium iodide staining based flow cytometry relative to control; format: functional; summary of the method: as §2
# MV4-11 [13] = assay: Cell cycle arrest in human MV4-11 cells assessed as accumulation at G2/M phase at 10 uM measured after 24 hrs by propidium iodide staining based flow cytometry relative to control; format: functional; summary of the method: as §2
Structure (SMILES),viability at 10 µM (MOLM-13 [1]),inhibition [2],Activity (MV4-11 [3]),inhibition [4],inhibition [5],Ratio Ki (Homo sapiens),inhibition [6],Ki [7],Activity (MOLM-13 [8]),Activity (MOLM-13 [9]),Activity (MV4-11 [10]),Activity (MV4-11 [11]),Activity (MV4-11 [12]),Activity (MV4-11 [13])
Cc1cccc(Nc2ncc3c(n2)CCCC3)c1,61.8%,Active,Active,Active,inactive,4,87%,> 5000 nM,7.92%,0.17%,–,–,–,–
NS(=O)(=O)c1cccc(Nc2ncc3c(n2)CCCC3)c1,–,Active,Active,Active,inactive,–,98%,1000 nM,6.16%,–,2.67%,88.08%,5.08%,3.15%

# — ChEMBL document CHEMBL4396883, “Discovery of CDK5 Inhibitors through Structure-Guided Approach” (ACS Med Chem Lett, 2019)
